Experimental data: ChEMBL document CHEMBL4706565, “Anti-glioma effects of 2-aminothiophene-3-carboxamide derivatives, ANO1 channel blockers” (Eur J Med Chem, 2020)
The source made the active and inactive calls. The calls are words filed in the database; no cut-off is given here.

Tests used:
[1] = biological target: T1, Anoctamin-1 (Homo sapiens) (UniProt Q5XXA6); assay: Inhibition of human ANO1 channel expressed in HEK293 cells at 10 uM incubated for 10 mins by FLIPR assay relative to control; assay type: cell-based
T1 sequence (whole entry): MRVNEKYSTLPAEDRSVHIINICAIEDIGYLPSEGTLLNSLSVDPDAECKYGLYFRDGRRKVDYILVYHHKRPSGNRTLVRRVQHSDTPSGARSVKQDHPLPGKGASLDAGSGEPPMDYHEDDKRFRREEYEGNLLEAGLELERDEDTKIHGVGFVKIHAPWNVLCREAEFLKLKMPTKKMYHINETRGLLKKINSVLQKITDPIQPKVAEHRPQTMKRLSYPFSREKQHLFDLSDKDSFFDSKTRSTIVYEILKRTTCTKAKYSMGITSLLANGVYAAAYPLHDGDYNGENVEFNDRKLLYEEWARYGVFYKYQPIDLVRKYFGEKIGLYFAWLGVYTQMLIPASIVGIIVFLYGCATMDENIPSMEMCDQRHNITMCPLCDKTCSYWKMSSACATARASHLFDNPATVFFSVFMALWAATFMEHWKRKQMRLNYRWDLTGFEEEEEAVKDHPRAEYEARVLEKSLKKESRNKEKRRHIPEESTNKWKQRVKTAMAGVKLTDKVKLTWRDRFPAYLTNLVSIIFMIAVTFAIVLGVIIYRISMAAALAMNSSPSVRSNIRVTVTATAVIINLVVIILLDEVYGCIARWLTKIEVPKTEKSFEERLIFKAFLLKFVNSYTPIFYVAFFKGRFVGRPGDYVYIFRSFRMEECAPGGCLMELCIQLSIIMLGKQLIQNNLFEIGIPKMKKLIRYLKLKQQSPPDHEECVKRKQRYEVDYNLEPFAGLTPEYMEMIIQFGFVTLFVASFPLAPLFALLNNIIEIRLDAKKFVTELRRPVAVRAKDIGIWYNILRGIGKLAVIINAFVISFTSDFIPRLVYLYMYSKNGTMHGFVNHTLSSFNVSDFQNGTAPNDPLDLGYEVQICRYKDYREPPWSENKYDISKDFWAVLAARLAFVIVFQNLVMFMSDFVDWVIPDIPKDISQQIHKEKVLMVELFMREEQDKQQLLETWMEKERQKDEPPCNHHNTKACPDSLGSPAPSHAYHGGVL
Method in brief: (§1)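 HEK293 cells expressing human ANO1, 50,000 cells/well, plated overnight. Loaded with FLIPR Red membrane-potential dye in HEPES-buffered saline (pH 7.4) for 40-60 min at room temperature. Compound added for 10 min at room temperature, final DMSO 0.5%.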

[2] = tested on: U-251; assay: Inhibition of anchorage-independent colony formation in human U251 cells at 100 uM incubated for 14 days by crystal violet staining based soft agar colony formation assay; assay type: functional; details: time 14.0 day
Method in brief: (§2)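 Soft agar assay: 2.0×10^3 U251 cells in complete medium with 0.3% agar over a 0.6% bottom agar layer. Treated with compounds at 1-100 μM for 14 days, 37 °C, 5% CO2. Colonies stained with crystal violet for 24 h, whole wells photographed and colonies counted against DMSO control; n = 3.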

[3] = Antiproliferative activity against mouse primary astrocytes assessed as reduction in cell viability at 100 uM measured after 72 hrs by Celltiter-Glo luminescent assay; assay type: cell-based, Astrocyte
Method in brief: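 Primary astrocytes isolated from adult mouse brain by a previously reported method. 5.0×10^3 cells/well, compound as 1:4 serial DMSO dilutions, CellTiter-Glo viability at 72 h.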

[4] = biological target: T2, Anoctamin-1 (Mus musculus, UniProt Q8BHY3); assay: Inhibition of GFP-fused mouse ANO1 channel expressed in HEK293A cells assessed as inhibition of ATP-induced channel current amplitude at membrane potential of +80 mV by patch clamp electrophysiology assay; assay type: cell-based, HEK293-A
T2 sequence (Q8BHY3 whole entry): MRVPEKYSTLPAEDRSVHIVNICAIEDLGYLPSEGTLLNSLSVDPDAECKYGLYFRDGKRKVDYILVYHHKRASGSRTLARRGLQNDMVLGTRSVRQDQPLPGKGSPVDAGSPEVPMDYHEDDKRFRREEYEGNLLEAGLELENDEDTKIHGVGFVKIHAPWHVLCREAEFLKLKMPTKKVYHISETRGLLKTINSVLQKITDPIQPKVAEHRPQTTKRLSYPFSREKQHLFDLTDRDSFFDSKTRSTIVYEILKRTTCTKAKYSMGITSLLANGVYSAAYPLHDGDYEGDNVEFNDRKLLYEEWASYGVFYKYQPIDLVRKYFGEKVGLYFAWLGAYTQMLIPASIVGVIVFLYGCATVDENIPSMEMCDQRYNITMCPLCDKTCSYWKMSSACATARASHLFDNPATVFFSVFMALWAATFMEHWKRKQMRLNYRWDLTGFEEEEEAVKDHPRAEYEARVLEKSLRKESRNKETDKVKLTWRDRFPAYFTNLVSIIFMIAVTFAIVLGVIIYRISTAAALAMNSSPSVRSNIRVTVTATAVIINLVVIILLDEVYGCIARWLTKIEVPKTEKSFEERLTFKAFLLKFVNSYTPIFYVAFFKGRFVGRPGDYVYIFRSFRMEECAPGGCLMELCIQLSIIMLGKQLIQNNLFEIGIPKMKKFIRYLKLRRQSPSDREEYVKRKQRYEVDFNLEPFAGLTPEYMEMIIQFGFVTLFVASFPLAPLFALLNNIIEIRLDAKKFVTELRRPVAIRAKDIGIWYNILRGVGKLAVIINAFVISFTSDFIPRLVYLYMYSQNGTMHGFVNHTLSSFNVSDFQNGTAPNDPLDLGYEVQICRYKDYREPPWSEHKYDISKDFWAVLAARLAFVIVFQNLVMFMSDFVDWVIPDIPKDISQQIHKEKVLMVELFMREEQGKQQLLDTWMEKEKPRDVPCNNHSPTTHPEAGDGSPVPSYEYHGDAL
Method in brief: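 Whole-cell recording at room temperature in HEK293A cells transfected with GFP-mANO1, GFP-mANO2 or GFP-mTTYH1. 1 s ramps from +80 to -80 mV, holding potential -10 mV. For ANO1/ANO2: pipette CsCl 146 mM with Ca-EGTA-NMDG, pH 7.3; bath NaCl-based, pH 7.3. For TTYH1: Tris-aspartate pipette (pH 7.2) and Tris-HCl bath (pH 7.4), with […] and BaCl2 added to block K+ channels, and hypotonic (220 mOsm/kg) bath. Washout recordings assessed reversibility.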

[5] = tested on: U-87 MG; assay: Antiproliferative activity against human U87MG cells overexpressing ANO1 assessed as reduction in cell viability at 100 uM measured after 72 hrs by Celltiter-glo assay; assay type: functional, U-87MG ATCC
Method in brief: (§3)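 5.0×10^3 cells/well seeded, overnight, then compounds added as 1:4 serial dilutions in DMSO; viability read after 72 h with CellTiter-Glo luminescence. GI50 from fitted dose-response curves; triplicate wells, SD from three independent experiments. DMEM for U251 and U138, MEM for U87MG, both with 10% FBS and pen/strep, 37 °C, 5% CO2.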

[6] = tested on: U138-MG; assay: Antiproliferative activity against human U138 cells overexpressing ANO1 assessed as reduction in cell viability at 100 uM measured after 72 hrs by Celltiter-glo assay; assay type: functional; method in brief: as §3
[7] = tested on: U-251; assay: Inhibition of cell invasion in human U251 cells at 10 uM incubated for 48 hrs by Boyden chamber method; assay type: functional
Method in brief: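 Boyden chamber invasion: U251 cells serum-starved 24 h, then 2.5×10^5 cells seeded in 8-μm ECMatrix-coated transwells. Treated with compound at 1 or 10 μM for 48 h at 37 °C. Invasion ratio from relative fluorescence.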

[8] = tested on: U-251; assay: Inhibition of colony formation in human U251 cells at 10 uM incubated for 14 days by crystal violet dye based assay; assay type: functional; details: time 14.0 day
Method in brief: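 Colonies stained 24 h with crystal violet in methanol/formaldehyde/PBS, washed, extracted with 10% acetic acid and read at A570 nm. Compared against DMSO control.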

[9] = tested on: U-251; assay: Inhibition of cell migration in human U251 cells at 10 uM incubated for 18 hrs by wound healing assay; assay type: functional
Method in brief: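 U251 monolayer, 2.0×10^5 cells/well, plated overnight, then scratched and washed with PBS. Wound area imaged before and after incubation; migration ratio taken from migrated area. One-way ANOVA.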

[10] = biological target: T3, Anoctamin-1 (Homo sapiens, UniProt Q5XXA6); assay: Inhibition of human ANO1 channel expressed in HEK293 cells incubated for 10 mins by FLIPR assay; assay type: cell-based; method in brief: as §1
T3 sequence (Q5XXA6 whole entry): T1 sequence (whole entry)

[11] = tested on: U-251; assay: Inhibition of anchorage-independent colony formation in human U251 cells at 10 uM incubated for 14 days by crystal violet staining based soft agar colony formation assay; assay type: functional, cell-based; details: time 14.0 day; method in brief: as §2
[12] = tested on: U-251; assay: Antiproliferative activity against human U251 cells overexpressing ANO1 assessed as reduction in cell viability measured after 72 hrs by Celltiter-glo assay; assay type: functional; method in brief: as §3
[13] = biological target: T3, Anoctamin-1; assay: Inhibition of human ANO1 expressed in FRT cells assessed as inhibition of ATP-induced channel current treated 20 mins prior to ATP challenge and measured by pacth-clamp technique; assay type: cell-based

**Q.** For `CCc1c(C)nc(SCC(=O)Nc2ncc(-c3ccc(OC)cc3)s2)nc1O`, which inhibition [1] is on record?
**A.** 63.9%

**Q.** What about the inhibition [2] of the same compound?
**A.** inactive

**Q.** What about the inhibition at 72 h, 100 µM [3] of the same compound?
**A.** < 50%

**Q.** What about the IC50 [4] of the same compound?
**A.** 2.74 µM

**Q.** What about the inhibition at 100 µM [5] of the same compound?
**A.** < 50%

**Q.** And the inhibition at 100 µM [6]?
**A.** < 50%

**Q.** What about the inhibition at 10 µM [7] of the same compound?
**A.** 19.2%

**Q.** And the inhibition [8]?
**A.** inactive

**Q.** What about the inhibition at 10 µM [9] of the same compound?
**A.** 26.5%

**Q.** What about the IC50 [10] of the same compound?
**A.** 2.6 µM

**Q.** And the inhibition [11]?
**A.** inactive

**Q.** And the GI50 [12]?
**A.** 79.3 µM

**Q.** What about the IC50 [13] of the same compound?
**A.** 1.1 µM
